# Experiments:
# Type in all cases: functional
# [1] = test system: Escherichia coli; assay: Antibacterial activity against ESBL-producing Escherichia coli isolate by broth microdilution method
# In short: (§1)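 Clinical E. coli isolates from Canadian ICUs (CAN-ICU), one per patient and site, genotypically confirmed ESBL or acquired AmpC producers. AmpC groups (EBC, DHA, FOX, CIT) were typed by multiplex PCR and sequencing. Isolates were stored at −80°C in skim milk and subcultured twice from frozen stock. MICs were determined in triplicate by CLSI broth microdilution.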
# [2] = test system: Escherichia coli; assay: Antibacterial activity against AmpC-producing Escherichia coli isolate by broth microdilution method; in short: as §1
# [3] = test system: Escherichia coli; assay: Antibacterial activity against AmpC-producing Escherichia coli assessed as resistant isolates by broth microdilution method
# In short: (§2)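 ICU clinical E. coli isolates, with ESBL or acquired AmpC genotype confirmed (AmpC families by multiplex PCR and sequencing), were stored at −80°C in skim milk and subcultured twice from frozen stock. MICs were determined in triplicate by CLSI broth microdilution. The panel included ampicillin, piperacillin-tazobactam, ceftriaxone, cefepime, cefoxitin, gentamicin, fluoroquinolones, carbapenems, doxycycline, tigecycline and trimethoprim-sulfamethoxazole.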
# [4] = test system: Escherichia coli; assay: Antibacterial activity against ESBL-producing Escherichia coli assessed as resistant isolates by broth microdilution method; in short: as §2
# [5] = test system: Escherichia coli; assay: Antibacterial activity against AmpC-producing Escherichia coli assessed as sensitive isolates by broth microdilution method; in short: as §1
# [6] = test system: Escherichia coli; assay: Antibacterial activity against ESBL-producing Escherichia coli assessed as sensitive isolates by broth microdilution method; in short: as §1
# [7] = test system: Escherichia coli; assay: Antibacterial activity against AmpC-producing Escherichia coli assessed as sensitive isolates by broth microdilution method in presence of Tazobactam; in short: as §1
# [8] = test system: Escherichia coli; assay: Antibacterial activity against ESBL-producing Escherichia coli assessed as sensitive isolates by broth microdilution method in presence of Tazobactam; in short: as §1
# [9] = test system: Escherichia coli; assay: Antibacterial activity against ESBL-producing Escherichia coli isolate by broth microdilution method in presence of Tazobactam; in short: as §1
# [10] = test system: Escherichia coli; assay: Antibacterial activity against ESBL-producing Escherichia coli assessed as resistant isolates by broth microdilution method in presence of Tazobactam; in short: as §2
# [11] = test system: Escherichia coli; assay: Antibacterial activity against AmpC-producing Escherichia coli isolate by broth microdilution method in presence of Tazobactam; in short: as §1
Compound,MIC [1],MIC50 [1],MIC90 [1],MIC [2],MIC50 [2],MIC90 [2],Activity [3],Activity [4],Activity [5],Activity [6],Activity [7],Activity [8],MIC50 [9],MIC90 [9],Activity [10],MIC50 [11],MIC90 [11]
CC1(C)S[C@@H]2[C@H](NC(=O)[C@H](N)c3ccccc3)C(=O)N2[C@H]1C(=O)O [AMPICILLIN],> 256 µg/mL,> 256 µg/mL,> 256 µg/mL,> 256 µg/mL,> 256 µg/mL,> 256 µg/mL,100%,100%,,,,,,,,,
CO/N=C(\C(=O)N[C@@H]1C(=O)N2C(C(=O)[O-])=C(C[N+]3(C)CCCC3)CS[C@H]12)c1csc(N)n1 [CEFEPIME],,8 µg/mL,32 µg/mL,≤ 1 µg/mL,≤ 1 µg/mL,≤ 1 µg/mL,,11.1%,100%,50%,,,,,,,
CO[C@@]1(NC(=O)Cc2cccs2)C(=O)N2C(C(=O)O)=C(COC(N)=O)CS[C@@H]21 [CEFOXITIN],,8 µg/mL,32 µg/mL,,256 µg/mL,> 256 µg/mL,100%,16.7%,,61.1%,,,,,,,
CO/N=C(\C(=O)N[C@@H]1C(=O)N2C(C(=O)O)=C(CSc3nc(=O)c(O)nn3C)CS[C@H]12)c1csc(N)n1 [CEFTRIAXONE],,128 µg/mL,> 256 µg/mL,,16 µg/mL,64 µg/mL,11.1%,83.3%,44.4%,5.6%,,,,,,,
O=C(O)c1cn(C2CC2)c2cc(N3CCNCC3)c(F)cc2c1=O [CIPROFLOXACIN],,> 16 µg/mL,> 16 µg/mL,,≤ 0.06 µg/mL,> 16 µg/mL,11.1%,83.3%,85.2%,16.7%,,,,,,,
C[C@H]1c2cccc(O)c2C(=O)C2=C(O)[C@]3(O)C(=O)C(C(N)=O)=C(O)[C@@H](N(C)C)[C@@H]3[C@@H](O)[C@@H]21.O [DOXYCYCLINE],,4 µg/mL,64 µg/mL,,2 µg/mL,64 µg/mL,18.5%,33.3%,66.7%,61.1%,,,,,,,
C[C@@H](O)[C@H]1C(=O)N2C(C(=O)O)=C(S[C@@H]3CN[C@H](C(=O)Nc4cccc(C(=O)O)c4)C3)[C@H](C)[C@H]12 [ERTAPENEM],,0.12 µg/mL,0.25 µg/mL,,0.12 µg/mL,0.5 µg/mL,,,100%,100%,,,,,,,
C[C@H]1COc2c(N3CCN(C)CC3)c(F)cc3c(=O)c(C(=O)O)cn1c23.C[C@H]1COc2c(N3CCN(C)CC3)c(F)cc3c(=O)c(C(=O)O)cn1c23.O [LEVOFLOXACIN],,16 µg/mL,32 µg/mL,,≤ 0.06 µg/mL,16 µg/mL,26.6%,83.3%,88.9%,16.7%,,,,,,,
C[C@@H](O)[C@H]1C(=O)N2C(C(=O)O)=C(S[C@@H]3CN[C@H](C(=O)N(C)C)C3)[C@H](C)[C@H]12 [MEROPENEM],≤ 0.12 µg/mL,≤ 0.12 µg/mL,≤ 0.12 µg/mL,≤ 0.12 µg/mL,≤ 0.12 µg/mL,≤ 0.12 µg/mL,,,100%,100%,,,,,,,
CCN1CCN(C(=O)N[C@@H](C(=O)N[C@@H]2C(=O)N3[C@@H]2SC(C)(C)[C@@H]3C(=O)O)c2ccccc2)C(=O)C1=O [PIPERACILLIN],,,,,,,,,,,100%,94.4%,2 µg/mL,8 µg/mL,5.6%,2 µg/mL,8 µg/mL
CN(C)c1cc(NC(=O)CNC(C)(C)C)c(O)c2c1C[C@H]1C[C@H]3[C@H](N(C)C)C(O)=C(C(N)=O)C(=O)[C@@]3(O)C(O)=C1C2=O [TIGECYCLINE],,0.5 µg/mL,1 µg/mL,,0.25 µg/mL,0.5 µg/mL,,,100%,100%,,,,,,,
GENTAMICIN,,1 µg/mL,16 µg/mL,,< 0.25 µg/mL,8 µg/mL,3.7%,27.8%,88.9%,66.7%,,,,,,,

# Source: ChEMBL document CHEMBL1275413, “Comparison of antimicrobial resistance profiles among extended-spectrum-beta-lactamase-producing and acquired AmpC beta-lactamase-producing Escherichia coli isolates from Canadian intensive care units” (2008)
